The source of these data is ChEMBL document CHEMBL5154878, “Potent Inhibition of SARS-CoV-2 nsp14 N7-Methyltransferase by Sulfonamide-Based Bisubstrate Analogues” (J Med Chem, 2022).

Structures are written as SMILES. Activity calls are given as the source filed them. The rule behind the calls is not given here. Bounds are passed on as bounds.

The target of assay [1] is Replicase polyprotein 1ab (Severe acute respiratory syndrome coronavirus 2, UniProt P0DTD1). Nature of the assay: Inhibition of N7-MTase activity of SARS-CoV-2 N-terminus hexahistidine tag nsp14 expressed in Escherichia coli C2566 using [3H]SAM as substrate incubated for 30 mins in presence of mGpppAC4 synthetic RNA by radioactive filter binding assay.
The target in assay [2] is Replicase polyprotein 1ab (Severe acute respiratory syndrome coronavirus 2) (UniProt P0DTD1). Nature of the assay: Inhibition of N7-MTase activity of SARS-CoV-2 N-terminus hexahistidine tag nsp14 expressed in Escherichia coli C2566 at 5 uM using [3H]SAM as substrate incubated for 30 mins in presence of mGpppAC4 synthetic RNA by filter binding assay relative to control.

For assay [3] the target is unchanged. The assay can be described thus: Binding affinity to SARS-CoV-2 N-terminus hexahistidine tag nsp14 expressed in Escherichia coli C2566 assessed as change in melting temperature at 0.5 mM by SYPRO orange dye based thermal shift assay. The method in brief: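 nsp14 (freshly purified, 5 μM, in 20 mM Hepes pH 7.5, 150 mM NaCl, ≤5% DMSO) incubated with compound from 500 μM down to 8.4 nM (3-fold serial dilution) plus Sypro Orange 0.00056×. Melt ramp 1 °C per minute, 25–95 °C. Tm from Boltzmann fit; ΔTm taken against DMSO control. Duplicates; Kd from inflection of ΔTm versus concentration.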

In assay [4] the test system is Severe acute respiratory syndrome coronavirus 2. The assay can be described thus: Binding affinity to SARS-CoV N-terminus hexahistidine tag nsp14 expressed in Escherichia coli C2566 assessed as shift in melting temperature at >2 uM by SYPRO orange dye based thermal shift assay.
Assay [5] in a line: Inhibition of N7-MTase activity of SARS-CoV N-terminus hexahistidine tag nsp14 expressed in Escherichia coli C2566 using [3H]SAM as substrate incubated for 30 mins in presence of mGpppAC4 synthetic RNA by radioactive filter binding assay. More on the design: species or system Severe acute respiratory syndrome-related coronavirus.
A short description of assay [6]: Selectivity index, ratio of IC50 for human RNA N7-MTase to IC50 for SARS-CoV-2 nsp14 N7-MTase activity using [3H]SAM as substrate incubated for 30 mins in presence of mGpppAC4 synthetic RNA by radioactive filter binding assay.
For assay [7], the species on record is Homo sapiens. The assay can be described thus: Inhibition of human RNA N7-MTase expressed in Escherichia coli measured upto 50 uM using [3H]SAM as substrate incubated for 30 mins in presence of mGpppAC4 synthetic RNA by radioactive filter binding assay. As to conditions: DDE = dose-dependent effect.
Assay [8] deals with Replicase polyprotein 1ab (Severe acute respiratory syndrome coronavirus 2) (UniProt P0DTD1). Nature of the assay: Inhibition of N7-MTase activity of SARS-CoV-2 N-terminus hexahistidine tag nsp14 expressed in Escherichia coli C2566 assessed as fold change using [3H]SAM as substrate incubated for 30 mins in presence of mGpppAC4 synthetic RNA by radioactive filter binding assay.

Assay [9] can be described thus: Inhibition of human RNA N7-MTase expressed in Escherichia coli measured using [3H]SAM as substrate incubated for 30 mins in presence of mGpppAC4 synthetic RNA by radioactive filter binding assay.

The IC50 is the concentration that gives 50% inhibition. For orientation: inhibition means the change of the read-out against control, counted positive when it falls. In the case of `N#Cc1cc(S(=O)(=O)NC[C@H]2O[C@@H](n3cnc4c(N)ncnc43)[C@H](O)[C@@H]2O)ccc1Cl`, in assay [1], the IC50 was found to be 1010 nM. In addition, the inhibition in assay [2] is 100%.
Turning to `COc1ccc(S(=O)(=O)N(CCCCOC(C)=O)C[C@H]2O[C@@H](n3cnc4c(N)ncnc43)[C@H](O)[C@@H]2O)cc1[N+](=O)[O-]`, in assay [1], the IC50 amounted to 80 nM. The inhibition in assay [2] turned out to be 100%.
With `COc1ccc(S(=O)(=O)NC[C@H]2O[C@@H](n3cnc4c(N)ncnc43)[C@H](O)[C@@H]2O)cc1[N+](=O)[O-]`, the IC50 in assay [1] was 146 nM. In assay [2], the inhibition came out at 90%.
As usually defined, the ΔTm is the change in melting temperature against a reference sample. As for `CCN(C[C@H]1O[C@@H](n2cnc3c(N)ncnc32)[C@H](O)[C@@H]1O)S(=O)(=O)c1ccc(C)c(Cl)c1`, in assay [3], the ΔTm was 11 °C. In addition, the IC50 in assay [1] is 56 nM. The result in assay [4] was Active. The inhibition in [2] turned out to be 95%.
On to `CCN(C[C@H]1O[C@@H](n2cnc3c(N)ncnc32)[C@H](O)[C@@H]1O)S(=O)(=O)c1cccc(Cl)c1`, for which the IC50 in assay [1] was found to be 442 nM. The inhibition in assay [2] was found to be 65%.
For the compound `CCN(C[C@H]1O[C@@H](n2cnc3c(N)ncnc32)[C@H](O)[C@@H]1O)S(=O)(=O)c1cccc(C#N)c1`, in assay [1], the IC50 was determined as 960 nM. Also, the inhibition in assay [2] amounted to 65%.
On to `COc1ccc(S(=O)(=O)N(CCCCNc2cccc3ccccc23)C[C@H]2O[C@@H](n3cnc4c(N)ncnc43)[C@H](O)[C@@H]2O)cc1[N+](=O)[O-]`, for which the ΔTm in assay [3] came to 11 °C. Besides, the IC50 in [1] turned out to be 30 nM. In addition, in assay [4], the result was Active. Moreover, the inhibition in assay [2] stood at 100%.
`CCN(C[C@H]1O[C@@H](n2cnc3c(N)ncnc32)[C@H](O)[C@@H]1O)S(=O)(=O)c1ccc(Cl)c(Cl)c1`: the IC50 in [1] came out at 100 nM. Further, the inhibition in assay [2] was found to be 100%.
Taken in the same sequence, the figures for `CCN(C[C@H]1O[C@@H](n2cnc3c(N)ncnc32)[C@H](O)[C@@H]1O)S(=O)(=O)c1ccc(C)c([N+](=O)[O-])c1` were 38 nM and 100%.
As for `CCN(C[C@H]1O[C@@H](n2cnc3c(N)ncnc32)[C@H](O)[C@@H]1O)S(=O)(=O)c1ccc(OC)c([N+](=O)[O-])c1`, in [1], the IC50 amounted to 44 nM. Also, in assay [2], the inhibition stood at 100%.
In the case of `Nc1ncnc2c1ncn2[C@@H]1O[C@H](CNS(=O)(=O)c2cccc([N+](=O)[O-])c2)[C@@H](O)[C@H]1O`, in assay [1], the IC50 was determined as 3590 nM. For the same compound, the inhibition in assay [2] came out at 80%.
For the compound `CCc1ccc(S(=O)(=O)NC[C@H]2O[C@@H](n3cnc4c(N)ncnc43)[C@H](O)[C@@H]2O)cc1[N+](=O)[O-]`, in [1], the IC50 stood at 244 nM. The inhibition in [2] came out at 98%.
Regarding `COc1ccc(S(=O)(=O)NC[C@H]2O[C@@H](n3cnc4c(N)ncnc43)[C@H](O)[C@@H]2O)cc1C#N`, the IC50 in [1] came to 514 nM. The inhibition in assay [2] came out at 100%.
Turning to `N#Cc1cccc(S(=O)(=O)NC[C@H]2O[C@@H](n3cnc4c(N)ncnc43)[C@H](O)[C@@H]2O)c1`, the IC50 in [1] amounted to 5300 nM. Further, the inhibition in assay [2] was determined as 80%.
With `Nc1ncnc2c1ncn2[C@@H]1O[C@H](CNS(=O)(=O)c2ccc([N+](=O)[O-])cc2)[C@@H](O)[C@H]1O`, the IC50 worked out at 7600 nM in [5] and 14100 nM in assay [1]. For the same compound, the inhibition in assay [2] was 25%.
`CCN(C[C@H]1O[C@@H](n2cnc3c(N)ncnc32)[C@H](O)[C@@H]1O)S(=O)(=O)c1cccc([N+](=O)[O-])c1`: the IC50 in [1] turned out to be 516 nM. Also, the inhibition in assay [2] was determined as 75%.
Consider `Cc1ccc(S(=O)(=O)NC[C@H]2O[C@@H](n3cnc4c(N)ncnc43)[C@H](O)[C@@H]2O)cc1Cl`, for which the IC50 in assay [1] came to 344 nM. Besides, the inhibition in [2] came out at 90%.
Take `Nc1ncnc2c1ncn2[C@@H]1O[C@H](CNS(=O)(=O)c2ccc(Cl)cc2)[C@@H](O)[C@H]1O`: the IC50 in [1] is 13000 nM. For the same compound, the inhibition in assay [2] was found to be 25%.
On to `Nc1ncnc2c1ncn2[C@@H]1O[C@H](CNS(=O)(=O)c2ccc(C(F)(F)F)cc2[N+](=O)[O-])[C@@H](O)[C@H]1O`, for which the results for the IC50 in assay [5] and in assay [1] were 3300 nM and 3500 nM, respectively. For the same compound, the inhibition in [2] was 60%.
In the case of `Nc1ncnc2c1ncn2[C@@H]1O[C@H](CNS(=O)(=O)c2ccc(Br)c([N+](=O)[O-])c2)[C@@H](O)[C@H]1O`, the IC50 in assay [1] is 2900 nM. Besides, in [2], the inhibition is 85%.
`CCOC(=O)CCCCN(C[C@H]1O[C@@H](n2cnc3c(N)ncnc32)[C@H](O)[C@@H]1O)S(=O)(=O)c1ccc(OC)c([N+](=O)[O-])c1`: in assay [1], the IC50 stood at 114 nM. For the same compound, the inhibition in [2] worked out at 100%.
Consider `N#Cc1cc(S(=O)(=O)NC[C@H]2O[C@@H](n3cnc4c(N)ncnc43)[C@H](O)[C@@H]2O)ccc1F`, for which the IC50 in assay [1] worked out at 899 nM. Also, the inhibition in assay [2] was 90%.
`COc1cc([N+](=O)[O-])ccc1S(=O)(=O)NC[C@H]1O[C@@H](n2cnc3c(N)ncnc32)[C@H](O)[C@@H]1O`: the figures for the IC50 in assay [5] and in assay [1] were 25000 nM and 5100 nM, respectively. Moreover, the inhibition in assay [2] stood at 77%.
Turning to `Nc1ncnc2c1ncn2[C@@H]1O[C@H](CNS(=O)(=O)c2cccc(Cl)c2)[C@@H](O)[C@H]1O`, the inhibition in assay [2] came out at 20%.
In the case of `Nc1ncnc2c1ncn2[C@@H]1O[C@H](CNS(=O)(=O)c2ccc(F)c([N+](=O)[O-])c2)[C@@H](O)[C@H]1O`, in assay [1], the IC50 is 4400 nM. Moreover, the inhibition in assay [2] was 87%.
As for `CCN(C[C@H]1O[C@@H](n2cnc3c(N)ncnc32)[C@H](O)[C@@H]1O)S(=O)(=O)c1ccc(Br)c([N+](=O)[O-])c1`, the IC50 in assay [1] amounted to 80 nM. Further, in assay [2], the inhibition turned out to be 100%.
Taken in the same sequence, the figures for `CCN(C[C@H]1O[C@@H](n2cnc3c(N)ncnc32)[C@H](O)[C@@H]1O)S(=O)(=O)c1ccc(C(F)(F)F)cc1[N+](=O)[O-]` were 5000 nM and 84%.
`CCN(C[C@H]1O[C@@H](n2cnc3c(N)ncnc32)[C@H](O)[C@@H]1O)S(=O)(=O)c1ccc(OC)c(C#N)c1`: the Ratio IC50 in assay [6] is greater than 2000. In assay [3], the ΔTm came out at 11 °C. The IC50 in assay [1] turned out to be 19 nM; in [9] it was 52800 nM. Also, the inhibition entry was “Dde” in assay [7] and 100% in assay [2]. Further, the outcome in assay [4] was Active. For the same compound, the fold change (FC) in assay [8] was 2000.
Turning to `COc1ccc(S(=O)(=O)NC[C@H]2O[C@@H](n3cnc4c(N)ncnc43)[C@H](O)[C@@H]2O)c([N+](=O)[O-])c1`, the IC50 in assay [5] worked out at 2600 nM; in [1] it was 1400 nM. Besides, in assay [2], the inhibition came out at 70%.
Consider `Nc1ncnc2c1ncn2[C@@H]1O[C@H](CNS(=O)(=O)c2cccc([N+](=O)[O-])c2Cl)[C@@H](O)[C@H]1O`, for which the IC50 in [5] was found to be 1400 nM; in assay [1], 2100 nM. For the same compound, in assay [2], the inhibition was 75%.
Take `Nc1ncnc2c1ncn2[C@@H]1O[C@H](CNS(=O)(=O)c2ccc(Cl)c(Cl)c2)[C@@H](O)[C@H]1O`: in [1], the IC50 was 482 nM. The inhibition in assay [2] stood at 87%.
As to `Nc1ncnc2c1ncn2[C@@H]1O[C@H](CNS(=O)(=O)c2ccc([N+](=O)[O-])cc2Cl)[C@@H](O)[C@H]1O`, the inhibition in [2] is 21%.
Consider `Cc1ccc(S(=O)(=O)NC[C@H]2O[C@@H](n3cnc4c(N)ncnc43)[C@H](O)[C@@H]2O)cc1[N+](=O)[O-]`, for which the IC50 in assay [1] was 342 nM. Also, the inhibition in assay [2] came to 100%.
